# Results of several laboratories.
# Protocols differ between the studies behind these lines.
# Target: Dual specificity protein kinase CLK2 (CLK2, Homo sapiens, UniProt P49760)
# Method: competition with immobilised ligand
SMILES,effect on,concentration,remaining binding
c1cncc(-c2cccc(Nc3nccc(NC4CCCCC4)n3)c2)c1,binding,10 µM,15%
COc1ccc2c(c1)O[C@H](c1ccc(OC)c(OC)c1)C[C@@H]2NC(=O)C1(c2ccc3c(c2)OC(F)(F)O3)CC1,cell-free assay,1 µM,95%
O=C(NCCCN1CCOCC1)c1ccc(Nc2ncc(Cl)c(-c3ccc(Cl)s3)n2)cc1,binding,1 µM,5.7%
C[C@@]1(Cc2ccc(C#N)cc2)C(=O)N(c2cc(Cl)cc(Cl)c2)c2ncc(C(=O)NC3(c4nc(C5CCC5)no4)CC3)n21,cell-free assay,1 µM,100%
CN(CCCC(F)(F)F)c1nccc(-c2cnn3ncccc23)n1,binding,1 µM,47%
C[C@@H](c1ccc(-n2cnc3c(N)ncnc32)cc1)N1CCc2nn(C)c(Cc3ccccc3)c2C1=O,binding,0.1 µM,79%
Cc1nc(Cc2cccc(C(F)(F)F)c2)sc1-c1ccc(C(N)=O)nc1,cell-free assay,1 µM,100%
O=C(c1ccc(Nc2nccc(-c3cc4ccccc4s3)n2)cc1)N1CCC(N2CCCC2)CC1,binding,1 µM,39%
CC(=O)C1=C(C)N(c2cccc(C(F)(F)F)c2)C(=O)N[C@@H]1c1ccc(C#N)nc1,cell-free assay,1 µM,100%
CNC(=O)[C@@H]1CC[C@@H](n2c(-c3ccc4cnccc4c3)nc3ccc(C(=O)NCc4cccc(C(N)=O)c4)cc32)C1,binding,1 µM,100%
O=C(NCCCN1CCOCC1)c1ccc(Nc2nccc(-c3cc4ccccc4s3)n2)cc1,binding,1 µM,28%
CCN1CCN(Cc2ccc(C(=O)Nc3ccc(C)c(Oc4ccc5c(c4)CC(=O)N5)c3)cc2C(F)(F)F)CC1,binding,1 µM,100%
O=C(NCC1CCOCC1)c1n[nH]cc1NC(=O)c1c(F)cccc1F,binding,1 µM,34%
C=CC(=O)N1CCC(C(=O)NCC(=O)N2CCN(c3nc(-c4cnc(N)nc4C(F)F)nc(N4CCOCC4)n3)CC2)CC1,binding,1 µM,91%
